PMC3106293 (Xenobiotica; the fate of foreign compounds in biological …, 2009)
Read-outs that look alike come from different tables or passages of the source.

Tests used:
hSULT2A1 = target: T1, hSULT2A1 (Homo sapiens, UniProt Q06520); assay: Inhibition of DHEA sulfation by recombinant hSULT2A1; format: biochemical; details: for Inhibition of hSULT2A1-catalysed DHEA sulfation (in words): substrate 2 μM DHEA, concentration range 1–1000 μM
T1 sequence (Q06520 1-285): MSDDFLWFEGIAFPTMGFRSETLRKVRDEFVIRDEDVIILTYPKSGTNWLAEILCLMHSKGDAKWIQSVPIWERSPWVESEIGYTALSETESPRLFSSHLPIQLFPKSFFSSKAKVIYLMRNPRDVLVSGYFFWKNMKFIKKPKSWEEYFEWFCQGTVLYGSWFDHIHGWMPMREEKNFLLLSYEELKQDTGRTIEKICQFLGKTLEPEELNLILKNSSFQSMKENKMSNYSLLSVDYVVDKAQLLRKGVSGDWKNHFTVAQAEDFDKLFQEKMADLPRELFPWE
Outline: (§1)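 Test compound was added in DMSO (1% v/v final). Labelled substrates: [14C]2-naphthol 0.1 mM for hSULT1A1, [3H]DHEA 2 μM for hSULT2A1, [3H]oestradiol 0.15 μM for hSULT1E1. Incubated 30 min at 37°C, stopped with Tris pH 8.7, chloroform-extracted twice, aqueous phase scintillation-counted. IC50 from Hill-slope fit; three determinations.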

[1] = system: sulfotransferases (SULTs) in human intestine cytosol; assay: Sulfation of flavonoids by human intestine cytosol; format: in vitro ADME; details: for Km at 30 min: male, human, human intestine cytosol, pH 6.2
Outline: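 Cytosol (50 μg) from a person was incubated in 50 mM sodium phosphate pH 6.2 with 5 mM pNPS, 20 μM PAPS and test compound at 1 μM up to 1000 μM (upper limit varying by compound). After 30 min at 37°C, the reaction was stopped with 0.25 M Tris pH 8.7 and read at 401 nm. Product formation was linear with time. Km came from a Michaelis–Menten fit; means ± SD of three determinations.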

hSULT1A1 [2] = target: T2, hSULT1A1 (Homo sapiens, UniProt P50225); assay: Sulfation of flavonoids by recombinant hSULT1A1; format: in vitro ADME
T2 sequence (P50225 whole entry): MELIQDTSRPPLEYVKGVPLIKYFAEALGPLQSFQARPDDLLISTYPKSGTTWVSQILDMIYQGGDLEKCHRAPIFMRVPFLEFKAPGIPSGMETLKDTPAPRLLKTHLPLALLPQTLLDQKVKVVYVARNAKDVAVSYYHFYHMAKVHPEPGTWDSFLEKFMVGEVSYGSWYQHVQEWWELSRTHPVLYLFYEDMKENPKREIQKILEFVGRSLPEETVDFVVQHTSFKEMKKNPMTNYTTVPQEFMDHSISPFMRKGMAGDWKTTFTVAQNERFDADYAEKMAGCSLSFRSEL

hSULT1A1 [3] = target: T2, hSULT1A1; assay: Inhibition of 2-naphthol sulfation by recombinant hSULT1A1; format: biochemical
Outline: as §1

[4] = system: human intestine cytosolic SULTs; assay: Inhibition of oestradiol sulfation by human intestine cytosol; format: biochemical; details: read-out: IC50, Oestradiol sulfation, Cytosol, substrate 0.15 μM oestradiol
Outline: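 [3H]oestradiol (0.15 μM final) sulfation by 100 μg intestine cytosol from a person. Buffer 50 mM Tris (pH 6.2) with 20 μM PAPS. Test compound in DMSO (1% v/v final), 0.01–1000 μM. Reaction 30 min at 37°C, quenched with 0.25 M Tris (pH 8.7), chloroform-extracted twice, aqueous phase counted by scintillation. IC50 from a Hill-slope fit; mean ± SD of three determinations.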

[5] = system: human intestine cytosol (SULT1A1 and SULT1A3); assay: Inhibition of 2-naphthol sulfation by human intestine cytosol; format: biochemical; details: read-out: IC50, 2-Naphthol sulfation, Cytosol, substrate 100 μM 2-naphthol
Outline: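 Radioactive assay in 50 mM Tris (pH 6.2) with 20 μM PAPS and [14C]2-naphthol (0.1 mM final). Enzyme source: 100 μg intestine cytosol from a person. Test compound in DMSO (1% v/v final), 0.01–1000 μM. Incubated 30 min at 37°C, stopped with 0.25 M Tris (pH 8.7), extracted twice with chloroform, aqueous phase scintillation-counted. IC50 fitted with a Hill-slope equation; mean ± SD of three determinations.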

hSULT1E1 = target: T3, hSULT1E1 (Homo sapiens, UniProt P49888); assay: Inhibition of oestradiol sulfation by recombinant hSULT1E1; format: biochemical; details: for Inhibition of hSULT1E1-catalysed oestradiol sulfation (in words): substrate 0.15 μM oestradiol, concentration range 1–1000 μM
T3 sequence (P49888 1-294): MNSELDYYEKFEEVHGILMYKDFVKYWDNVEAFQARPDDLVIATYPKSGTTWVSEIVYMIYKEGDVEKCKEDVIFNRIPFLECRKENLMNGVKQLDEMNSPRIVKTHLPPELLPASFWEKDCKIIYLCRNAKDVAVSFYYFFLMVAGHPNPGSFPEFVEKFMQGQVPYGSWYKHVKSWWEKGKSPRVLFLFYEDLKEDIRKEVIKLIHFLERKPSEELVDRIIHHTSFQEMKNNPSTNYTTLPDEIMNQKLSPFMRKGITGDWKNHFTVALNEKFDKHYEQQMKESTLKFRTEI
Outline: as §1

hSULT1A3 [6] = target: T4, hSULT1A3 (Homo sapiens, UniProt P0DMM9); assay: Inhibition of dopamine sulfation by recombinant hSULT1A3; format: biochemical
T4 sequence (P0DMM9 whole entry): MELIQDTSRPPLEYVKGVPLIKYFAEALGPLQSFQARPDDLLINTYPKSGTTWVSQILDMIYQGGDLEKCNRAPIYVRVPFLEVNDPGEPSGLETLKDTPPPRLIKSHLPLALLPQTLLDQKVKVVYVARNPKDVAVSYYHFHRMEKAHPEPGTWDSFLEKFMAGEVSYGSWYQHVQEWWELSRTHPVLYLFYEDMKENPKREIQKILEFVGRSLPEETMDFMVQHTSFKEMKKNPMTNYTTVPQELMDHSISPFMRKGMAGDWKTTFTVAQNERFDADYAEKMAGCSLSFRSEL

hSULT1A3 [7] = target: T4, hSULT1A3; assay: Sulfation of flavonoids by recombinant hSULT1A3
hSULT1A1 [8] = target: T2, hSULT1A1; assay: Inhibition of oestradiol sulfation by recombinant hSULT1A1; format: biochemical
[9] = flavonoid as substrate, Michaelis–Menten equation (1), 1–1000 μM catechin, 1–1000 μM epicatechin, 1–128 μM hesperetin, 1–32 μM eriodictyol
[10] = flavonoid as substrate, substrate inhibition equation (2), listed as hesperetin
[11] = flavonoid as substrate, substrate inhibition equation (2)
[12] = flavonoid as substrate, substrate inhibition equation (2), listed as catechin
[13] = substrate inhibition constant of flavonoid sulfation, equation (2)

| Vmax (hSULT1A1 [2]; [11]) [nmol/mg/min] | Structure (SMILES) | IC50 (hSULT2A1) [µM] | Vmax [1, 9] [nmol/mg/min] | Km at 30 min [1] [µM] | Ki (hSULT1A1 [2]) [µM] | IC50 (hSULT1A1 [3]) [µM] | IC50 [4] [µM] | IC50 [5] [µM] | IC50 (hSULT1E1) [µM] | IC50 (hSULT1A3 [6]) [µM] | Ki (hSULT1A3 [7]) [µM] | Vmax (hSULT1A3 [7]; [11]) [nmol/mg/min] | also measured |
| --- | --- | --- | --- | --- | --- | --- | --- | --- | --- | --- | --- | --- | --- |
| – | COc1ccc([C@@H]2CC(=O)c3c(O)cc(O)cc3O2)cc1O [Hesperetin] | 152 ± 14.9 | 8.9 ± 0.3 | 66 ± 3.3 | 3.7 ± 0.11 | 23.4 ± 5.75 | 3.6 ± 0.4 | 32.2 ± 3.6 | 90.4 ± 11.5 | 20.8 ± 8.1 | 4.2 ± 0.06 | 303 ± 5.8 | Vmax (hSULT1A1 [2]; [10]): 92.7 nmol/mg/min; Vmax (hSULT1A3 [7]; [10]): 303 nmol/mg/min |
| 188 | Oc1cc(O)c2c(c1)O[C@H](c1ccc(O)c(O)c1)[C@H](O)C2 [Epicatechin, (−)epicatechin] | – | 4.2 ± 0.2 | 149 ± 9.2 | 8.7 ± 3.07 | 42.5 ± 8.5 | 22.7 ± 5.6 | 157 ± 37.6 | – | 117 ± 12.9 | 9.5 ± 0.21 | 442 | Inhibition of hSULT2A1-catalysed DHEA sulfation (in words) (hSULT2A1; listed as (−)epicatechin): did not significantly inhibit; Inhibition of hSULT2A1-catalysed DHEA sulfation (in words) (hSULT2A1; listed as epicatechin): not inhibited; Inhibition of hSULT1E1-catalysed oestradiol sulfation (in words) (hSULT1E1; listed as (−)epicatechin): did not significantly inhibit; Inhibition of hSULT1E1-catalysed oestradiol sulfation (in words) (hSULT1E1; listed as epicatechin): not inhibited; IC50 (hSULT1A1 [8]): 6.1 ± 1 µM |
| 187 ± 9.9 | Oc1cc(O)c2c(c1)OC(c1ccc(O)c(O)c1)C(O)C2 (single isomer, unassigned; (+)) [Catechin, (+)catechin] | – | 6.7 ± 0.02 | – | – | – | 10.1 ± 1.7 | 67.1 ± 6.3 | – | – | – | 342 ± 8.2 | Inhibition of hSULT2A1-catalysed DHEA sulfation (in words) (hSULT2A1; listed as (+)Catechin): did not significantly inhibit; Inhibition of hSULT2A1-catalysed DHEA sulfation (in words) (hSULT2A1; listed as catechin): not inhibited; Km [1, 9]: 104 ± 7.3 µM; Km (hSULT1A1 [2]; [11]): 165 ± 8.1 µM; Vmax (hSULT1A1 [2]; [12]): 187 nmol/mg/min; Ki (hSULT1A1 [2]; [13]): 6.37 ± 0.22 µM; IC50 (hSULT1A1 [3]; read-out: IC50, 2-Naphthol sulfation, hSULT1A1, substrate 100 μM 2-naphthol): 8.4 ± 3.3 µM; Inhibition of hSULT1E1-catalysed oestradiol sulfation (in words) (hSULT1E1; listed as (+)catechin): did not significantly inhibit; Inhibition of hSULT1E1-catalysed oestradiol sulfation (in words) (hSULT1E1; listed as catechin): not inhibited; IC50 (hSULT1A3 [6]; read-out: IC50, Dopamine sulfation by hSULT1A3, substrate 50 μM dopamine): 82.5 ± 31.5 µM; Km (hSULT1A3 [7]; [11]): 236 ± 5.6 µM; Vmax (hSULT1A3 [7]; [12]): 342 nmol/mg/min; Ki (hSULT1A3 [7]; [13]): 8 ± 0.29 µM; IC50 (hSULT1A1 [8]; read-out: IC50, Oestradiol sulfation, hSULT1A1, substrate 0.15 μM oestradiol): 2.6 ± 0.4 µM |

| Structure (SMILES) | Vmax (hSULT1A1 [2]; [11]) [nmol/mg/min] | IC50 (hSULT2A1) [µM] | Vmax [1, 9] [nmol/mg/min] | Km at 30 min [1] [µM] | Ki (hSULT1A1 [2]) [µM] | IC50 (hSULT1A1 [3]) [µM] | IC50 [4] [µM] | IC50 [5] [µM] | IC50 (hSULT1E1) [µM] | IC50 (hSULT1A3 [6]) [µM] | Ki (hSULT1A3 [7]) [µM] | Vmax (hSULT1A3 [7]; [11]) [nmol/mg/min] | also measured |
| --- | --- | --- | --- | --- | --- | --- | --- | --- | --- | --- | --- | --- | --- |
| O=C1C[C@@H](c2ccc(O)c(O)c2)Oc2cc(O)cc(O)c21 [Eriodictyol, eriodictyol] | 98.6 | 139 ± 8.8 | 19.4 ± 2.4 | 220 ± 28 | 6.1 ± 0.14 | 15.2 ± 0.9 | 11.8 ± 2 | 28.9 ± 4.1 | 677 ± 120 | 14.7 ± 8.9 | 4.6 ± 0.02 | 269 | – |
